Results from publication PMC6456254 (ACS chemical neuroscience, 2018).

Assays:
M1 [1] = conditions: cited from earlier work
M2 and M4 = conditions: cited from earlier work
Solubility in SGF = type: physicochemical; conditions: pH 1.6
human M2−5 = test: PAM selectivity versus human M2-5; type: cell-based; conditions: read-out: EC50 vs human M2−5
[2] = Fraction unbound in rat plasma; type: in vitro ADME
M1 [3] = type: cell-based; conditions: high expressing recombinant cell lines, species not stated
[4] = Fraction unbound in human plasma; type: in vitro ADME
[5] = Predicted hepatic clearance, rat; type: in vitro ADME
[6] = Predicted hepatic clearance, human; type: in vitro ADME
rat M1 = target: T1, rat M1 (Rattus norvegicus, UniProt P08482); test: Rat M1 functional assay in high expressing M1 cell line; type: cell-based; conditions: rat M1, up to 30 μM
T1 sequence (P08482 1-460): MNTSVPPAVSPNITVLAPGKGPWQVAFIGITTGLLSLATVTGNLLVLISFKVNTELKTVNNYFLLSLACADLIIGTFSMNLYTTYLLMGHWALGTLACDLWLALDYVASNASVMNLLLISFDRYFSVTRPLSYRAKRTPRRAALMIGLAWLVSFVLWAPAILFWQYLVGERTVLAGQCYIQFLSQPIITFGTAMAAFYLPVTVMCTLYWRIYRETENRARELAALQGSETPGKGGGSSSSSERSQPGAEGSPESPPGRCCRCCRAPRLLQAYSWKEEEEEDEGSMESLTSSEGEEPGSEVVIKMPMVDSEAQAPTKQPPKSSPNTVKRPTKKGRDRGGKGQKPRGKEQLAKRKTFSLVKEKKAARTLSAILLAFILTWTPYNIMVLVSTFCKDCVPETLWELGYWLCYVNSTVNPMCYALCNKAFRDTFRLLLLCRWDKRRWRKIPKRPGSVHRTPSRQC
Summary of the method: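 Calcium mobilization in CHO cells expressing rat M1. Agonist mode adds no exogenous acetylcholine, and EC50 is derived from the response. PAM mode is run with a fixed EC20 concentration of acetylcholine. Values are means from three independent experiments, each performed in triplicate.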

Molecule: COc1ccc(Cn2cc(C(=O)O)c(=O)c3ccccc32)cc1 [compound 1, BQCA]
- mode of M1 pharmacology (M1 [1]): highly potent and robust M1 ago-PAM

Molecule: O=C1C(=O)N(Cc2ccc(Br)cc2)c2ccccc21 [compound 9, VU0119498]
- activity at M2 and M4 (M2 and M4): inactive
- M1 agonist activity (M1 [1]; HTS hit): virtually no detectable M1 agonist activity

Molecule: VU0451725 [compound 10]
- solubility (Solubility in SGF): < 5 µg/mL

Molecule: VU6005877 [24c]
- EC50 (human M2−5): > 30 µM
- fraction unbound in plasma, rat fu [2]: 0.016
- M1 agonism (M1 [3]): devoid of M1 agonism
- fraction unbound in plasma, human fu [4]: 0.01
- predicted hepatic clearance, rat CLhep [5]: 31.7 mL/min/kg
- CLp (In vivo rat PK): 7.3 mL/min/kg
- predicted hepatic clearance, human CLhep [6]: 13.6 mL/min/kg
- agonist activity in high-expressing M1 cell line (rat M1): no agonist activity
